Values after ≈ are worked out from the molar mass of the structure shown. Active and inactive are the calls of the source. The calls are words filed in the database; no cut-off is given here.

For assay [1], the system named is Enterococcus faecalis. The assay can be described thus: Minimum inhibitory activity against tetracycline-susceptible Enterococcus faecalis strain ATCC 9790 (Tet L on plasmid MV158). It is filed as functional. As to conditions: in the assay text read “tetracycline-resistant” for “tetracycline-susceptible”. The procedure, abridged: (§1)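 Inoculum about 10⁶ cfu/mL into two-fold dilutions from 200 to 0.030 µg/mL, made from a 10 mg/mL stock in H₂O or 1:1 H₂O/MeOH. Incubated 18–20 h at 37 °C; MIC = amount inhibiting growth.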

In assay [2] the test system is Enterococcus faecalis. The assay can be described thus: Minimum inhibitory activity against tetracycline-susceptible Enterococcus faecalis strain ATCC 9790. It is filed as functional. The procedure, abridged:
(§2)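 Broth dilution MIC in Luria broth. Two-fold dilutions from a 10 mg/mL stock in H₂O or 1:1 H₂O/MeOH, test range 200–0.030 µg/mL, incubated 18–20 h at 37 °C. MIC = lowest amount inhibiting growth.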

Assay [3] deals with Escherichia coli. In words: Minimum inhibitory activity against tetracycline-susceptible Escherichia coli strain ML308-225 (Tet A on plasmid pIP15). It is filed as functional. A digest of the protocol: as §1
Assay [4] relates to Staphylococcus aureus. In words: Minimum inhibitory activity against tetracycline-susceptible Staphylococcus aureus strain RN450. It is filed as functional. A digest of the protocol:
as §2

Assay [5] concerns Escherichia coli. The assay can be described thus: Growth inhibitory activity against tetracycline-resistant ML308-225 bacterial strain of Escherichia coli. It counts as functional, organism-based. A digest of the protocol: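 MIC by two-fold broth dilution in Luria broth from a 10 mg/mL stock, test range 200 to 0.030 µg/mL. Compounds dissolved in H2O or 1:1 H2O/MeOH. Inoculum about 10⁶ cfu/mL. Incubated 18–20 h at 37 °C. MIC taken as the lowest amount that inhibited growth.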

For assay [6], the system named is Escherichia coli. In words: Minimum inhibitory activity against tetracycline-susceptible Escherichia coli strain D31m4 (Tet B on plasmid pHCMI). It counts as functional. Conditions: in the assay text read “tetracycline-resistant” for “tetracycline-susceptible”. The procedure, abridged: as §1
The subject of assay [7] is Escherichia coli. In words: Minimum inhibitory activity against tetracycline-susceptible Escherichia coli strain D31m4. It is filed as functional. A digest of the protocol:
as §2

For assay [8], the system named is Escherichia coli. In words: (§3) Inhibitory activity against tetracycline uptake in everted membrane vesicles derived from Tc-resistant Escherichia coli bearing class B tetracycline resistance efflux protein (Tet). It counts as functional. A digest of the protocol: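 Everted inner-membrane vesicles from E. coli D1-209 carrying plasmid R222 (class B Tet on Tn10). Vesicles energized with Li lactate and given [³H]Tc together with the analogue. Accumulation read at 2.5 min against uptake without analogue. CCCP-deenergized vesicles served as negative control. IC50 is the concentration giving 50% inhibition of [³H]Tc uptake.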

Assay [9] concerns Staphylococcus aureus. In words: Minimum inhibitory activity against tetracycline-susceptible Staphylococcus aureus strain RN450 (Tet K on plasmid pT181). It counts as functional. The procedure, abridged:
as §1

In assay [10] the test system is Escherichia coli. The assay can be described thus: Minimum inhibitory activity against tetracycline-susceptible Escherichia coli strain ML308-225 (Tet B on plasmid R222). It counts as functional. The procedure, abridged: as §1
For assay [11], the system named is Escherichia coli. The description is as §3. It counts as functional. A digest of the protocol: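 Everted inner membrane vesicles from E. coli D1-209 carrying plasmid R222 (class B Tc determinant on Tn10), energized with Li lactate; test compound added together with [³H]Tc. Accumulated [³H]Tc read at 2.5 min after energization, compared with uptake without analogue; CCCP-deenergized vesicles served as the negative control. IC50 = concentration giving 50% inhibition of uptake. Separately screened for disruption of the pH gradient by acridine orange fluorescence in vesicles from isogenic Tc-susceptible cells.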
The source holds these as a separate data set.

Assay [12] deals with Escherichia coli. In words: Minimum inhibitory activity against tetracycline-susceptible Escherichia coli strain ML308-225. It is filed as functional. A digest of the protocol:
as §2

Assay [13] deals with Escherichia coli. In words: Minimum inhibitory activity against tetracycline-susceptible Escherichia coli strain ML308-225 (Tet B on plasmid R222) in combination with doxycycline; No effect. It counts as functional, organism-based.
For assay [14], the system named is Escherichia coli. In words: Minimum inhibitory activity against tetracycline-susceptible Escherichia coli strain ML308-225 (Tet B on plasmid R222) in combination with doxycycline; no effect. It counts as functional, organism-based.

Consider `C[C@H]1c2cccc(O)c2C(=O)C2=C(O)[C@]3(O)C(=O)C(C(N)=O)=C(O)[C@@H](N(C)C)[C@@H]3[C@@H](O)[C@@H]21.O` [DOXYCYCLINE], for which the MIC in assay [1] turned out to be 6.25 µg/mL; in assay [2], 0.25 µg/mL; in [3], 50 µg/mL; in assay [4] it was 0.25 µg/mL; in [6], 12.5 µg/mL; in assay [7], 0.5 µg/mL. The MIC in assay [8] was 0.5 µg/mL; in assay [9] it was 12.5 µg/mL; in assay [10], greater than 50 µg/mL. For the same compound, the values for the IC50 in [5] and in assay [11] were 9.2 µM and greater than 75 µM, respectively.
Compound `CC(=O)Oc1cccc2c1C(=O)C1=C(O)[C@]3(OC(C)=O)C(O)=C(C(N)=O)C(=O)[C@@H](N(C)C)C3CC1[C@]2(C)O` (stereo partly specified) yielded an IC50 in [11] greater than 75 µM.
The compound `COc1cc(O)c2c(c1)C(=O)c1cc3c(c(O)c1C2=O)C(OC1OC(C)C(OC)C(O)C1OC)C(OC)C(C)(O)C3=O` (stereo unspecified) came in with an IC50 in assay [11] greater than 75 µM.
In assay [11], `COc1ccc(Cl)c2c1C(=O)CC(CC(=O)O)S2` (stereo unspecified) gave an IC50 greater than 150 µM.
Compound `CN(C)c1ccc2c(c1O)C(=O)C1=C(O)[C@]3(O)C(O)=C(C(N)=O)C(=O)[C@@H](N(C)C)C3CC1C2` (stereo partly specified) registered an IC50 in [11] of 15.4 µM.
`CN(C)[C@@H]1C(=O)C(C(N)=O)=C(O)[C@@]2(O)C(O)=C3C(=O)c4c(O)cccc4[C@H](C[S+]([O-])c4ccccc4)C3CC12` (stereo partly specified) displayed an IC50 in [11] of 0.7 µM.
In the case of `O=CCC1CC(=O)c2c(O)cccc2S1` (stereo unspecified), in assay [11], the IC50 was greater than 75 µM.
In [11], `COc1cc(O)c2c(c1Cl)CC1CC3[C@H](N(C)C)C(=O)C(C(N)=O)=C(O)[C@@]3(O)C(O)=C1C2=O` (stereo partly specified) returned an IC50 of 19.5 µM.
The compound `COC(C(=O)[C@@H](O)[C@@H](C)O)C1Cc2cc3cc(O)cc(O)c3c(O)c2C(=O)C1O` (stereo partly specified) registered an IC50 in [11] greater than 100 µM.
With `CN(C)[C@@H]1C(=O)C(C(N)=O)=C(O)[C@@]2(O)C(O)=C3C(=O)c4c(ccc([N+](=O)[O-])c4O)CC3CC12` (stereo partly specified), in assay [11], the IC50 was determined as 12.3 µM.
As for `COC(=O)c1c(O)cccc1CC1CC(=O)[C@@]2(O)C(O)=C(C(N)=O)C(=O)[C@@H](N(C)C)C2C1` (stereo partly specified), in assay [11], the IC50 is greater than 75 µM.
Same read-out and setting: the figure for `Cc1cc(O)c2c(c1O)C(=O)c1cc(O)cc(O)c1C2=O` [CATENARIN] is greater than 150 µM; for `CN(C)[C@@H]1C(=O)C(C(N)=O)=C(O)[C@@]2(O)C(O)=C3C(=O)c4c(O)cccc4SC3CC12` (stereo partly specified) it is 4.6 µM; for `O=C(O)CC1CC(=O)c2c(O)ccc(Cl)c2S1` (stereo unspecified) it is greater than 150 µM.
Consider `CC(=O)OC1=CC[C@H]2CC3C(=C(O)c4c(O)cccc4C3O[Si](C)(C)C(C)(C)C)C(=O)[C@H]2C1` (stereo partly specified), for which, in assay [11], the concentration for half-maximal inhibition (IC50) is greater than 150 µM.
On the same count and under the same terms, the figure for `CN(C)c1ccc(O)c2c1CC1CC3[C@H](N(C)C)C(=O)C(C(N)=O)=C(O)[C@@]3(O)C(O)=C1C2=O` (stereo partly specified) is 2.3 µM; for `CN(C)[C@@H]1C(=O)C(C(N)=O)=C(O)[C@@]2(O)C(O)=C3C(=O)c4c(O)cccc4[C@H](CS)C3[C@H](O)C12` (stereo partly specified) it is 4.6 µM.
Still for that read-out and setting: the figure for `CN(C)[C@@H]1C(=O)C(C(N)=O)=C(O)[C@@]2(O)C(=O)C3(F)C(=O)c4c(O)cccc4CC3CC12` (stereo partly specified) is greater than 75 µM.
In assay [11], `O=CCC1CC(=O)c2c(O)ccc(Cl)c2S1` (stereo unspecified) gave an IC50 greater than 75 µM.
`COC(C(=O)[C@@H](O)C(C)O)C1Cc2cc3cc(O)c(C)c(O)c3c(O)c2C(=O)C1O` (stereo partly specified) returned an IC50 in assay [11] greater than 100 µM.
On the same count and under the same terms, the figure for `COc1cccc2c1C(=O)c1c(O)c3c(c(O)c1C2=O)C[C@@](O)(C(=O)CO)C[C@@H]3O[C@H]1C[C@H](N)[C@H](O)[C@H](C)O1` [DOXORUBICIN] is greater than 75 µM; for `CC(=O)OC1=C(Sc2ccccc2)C[C@H]2Cc3cc4cccc(O)c4c(O)c3C(=O)[C@H]2C1` it is greater than 150 µM.
Same read-out and setting: the figure for `O=C1c2ccc(O)c(O)c2C(=O)c2c(O)ccc(O)c21` [QUINALIZARIN] is greater than 150 µM; for `CC(=O)C1CCC2C(=O)C3=C(O)c4c(O)ccc(O)c4CC3CC2C1` (stereo unspecified) it is greater than 75 µM.
For the compound `CCCSC[C@H]1c2cccc(O)c2C(=O)C2=C(O)[C@]3(O)C(O)=C(C(N)=O)C(=O)[C@@H](N(C)C)C3[C@@H](O)C21` (stereo partly specified), the MIC in [12] is 40 µg/mL (≈ 77.1 µM); in [1], 1.56 µg/mL (≈ 3.01 µM); in assay [2], 1.25 µg/mL (≈ 2.41 µM); in [3], greater than 50 µg/mL; in assay [4], 0.6 µg/mL (≈ 1.16 µM); in [6] it was 12.5 µg/mL (≈ 24.1 µM). Also, the MIC in [7] is 10 µg/mL (≈ 19.3 µM); in assay [9], 12.5 µg/mL (≈ 24.1 µM); in [10], greater than 50 µg/mL. For the same compound, in [13], the MIC entry was “inactive”.
The compound `CC1CC(=O)C2=C(O)c3c(O)ccc(O)c3CC2C1` (stereo unspecified) showed an IC50 in assay [11] greater than 130 µM.
With `CN(C)[C@@H]1C(=O)C(C(N)=O)=C(O)[C@@]2(O)C(O)=C3C(=O)c4c(O)cccc4[C@H](CSCCC(=O)O)C3CC12` (stereo partly specified), the MIC in assay [12] was greater than 40 µg/mL; in assay [1], 3.12 µg/mL (≈ 5.86 µM); in assay [2], 10 µg/mL (≈ 18.8 µM); in [3], greater than 50 µg/mL; in assay [4], 2.5 µg/mL (≈ 4.69 µM); in [6], greater than 50 µg/mL. Further, the results for the MIC in assay [7], in assay [9] and in [10] were 20 µg/mL (≈ 37.6 µM), 12.5 µg/mL (≈ 23.5 µM) and greater than 50 µg/mL, respectively. In addition, the MIC entry in [14] is “inactive”.
In [11], `CC(=O)SC[C@H]1c2cccc(O)c2C(=O)C2=C(O)[C@]3(O)C(O)=C(C(N)=O)C(=O)[C@@H](N(C)C)C3[C@@H](O)C21` (stereo partly specified) registered an IC50 of 4.6 µM. In other words, the single-digit micromolar range.
Compound `CN(C)[C@@H]1C(=O)C(C(N)=O)=C(O)[C@@]2(O)C(=O)C3C(=O)c4c(O)ccc(Cl)c4[C@@](C)(O)C3CC12` (stereo partly specified) yielded an IC50 in assay [11] greater than 75 µM.
Same read-out and setting: to `COc1cc(O)c2c(c1)C(=O)c1cc3c(c(O)c1C2=O)C(OC1OC(C)C(O)C(O)C1OC)C(OC)C(C)(O)C3=O` (stereo unspecified) belongs greater than 75 µM.
For `C=C1c2cccc(O)c2C(=O)C2(Cl)C(=O)[C@]3(O)C(O)=C(C(N)=O)C(=O)[C@@H](N(C)C)C3CC12` (stereo partly specified), the IC50 in assay [11] was greater than 75 µM.
In the case of `CN(C)[C@@H]1C(=O)C(C(N)=O)=C(O)[C@@]2(O)C(O)=C3C(=O)c4c(O)cccc4[C@H](CSCCCCl)C3[C@H](O)C12` (stereo partly specified), the MIC is 10 µg/mL (≈ 18.1 µM) in assay [12]; 1.56 µg/mL (≈ 2.82 µM) in [1]; 0.6 µg/mL (≈ 1.08 µM) in assay [2]; 50 µg/mL (≈ 90.4 µM) in assay [3]; 0.6 µg/mL (≈ 1.08 µM) in [4]; 6.25 µg/mL (≈ 11.3 µM) in assay [6]. Besides, the values for the MIC in assay [7], in assay [9] and in assay [10] were 2.5 µg/mL (≈ 4.52 µM), 6.25 µg/mL (≈ 11.3 µM) and greater than 50 µg/mL, respectively. Further, the MIC result in assay [13] was “inactive”. In assay [11], the IC50 worked out at 0.6 µM.
On to `COC(=O)C12Oc3ccc(-c4ccc5c(c4O)C(O)=C4C(=O)CC(C)C(O)C4(C(=O)OC)O5)c(O)c3C(O)=C1C(=O)CC(C)C2O` (stereo unspecified), for which the IC50 in assay [11] is greater than 75 µM.

The record behind these values is ChEMBL document CHEMBL1127651, “Molecular requirements for the inhibition of the tetracycline antiport protein and the effect of potent inhibitors on the growth of tetracycline-resistant bacteria” (J Med Chem, 1994).
